Measurements published in ChEMBL document CHEMBL3352225, “Bioreductively Activated Reactive Oxygen Species (ROS) Generators as MRSA Inhibitors” (ACS Med Chem Lett, 2014).
Converted amounts (≈) assume the structure as drawn. “And” between values parts separate entries of the source, which are not always exact repeats. Equal entries are not always repeated. Values belong to the molecule of their own block, whether it stands above or below them. The source made the active and inactive calls. The calls are words filed in the database; no cut-off is given here.

Tests used:
[1] = test system: Staphylococcus aureus; assay: Antimicrobial activity against methicillin-sensitive Staphylococcus aureus ATCC 29213 after 18 to 20 hrs by microbroth dilution technique; format: functional
In short: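 MIC taken as the lowest concentration that prevents visible bacterial growth of MSSA 29213, reported in μg/mL.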

[2] = test system: Staphylococcus aureus; assay: Antimicrobial activity against methicillin-resistant Staphylococcus aureus 7425 after 18 to 20 hrs by microbroth dilution technique; format: functional
In short: (§1)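 Broth microdilution MIC, taken as the lowest concentration preventing visible growth. MRSA 33591 was the reference strain and the others were clinical MRSA isolates. Vancomycin was tested alongside as comparator. Values are reported in μg/mL and μM.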

[3] = test system: Staphylococcus aureus; assay: Antimicrobial activity against methicillin-resistant Staphylococcus aureus B0085 after 18 to 20 hrs by microbroth dilution technique; format: functional; in short: as §1
[4] = test system: Staphylococcus aureus; assay: Antimicrobial activity against methicillin-sensitive Staphylococcus aureus ATCC 29213 assessed as growth inhibition at 8 times MIC measured over 3 hrs in presence of thiourea; format: functional, organism-based
[5] = test system: Staphylococcus aureus; assay: Antimicrobial activity against methicillin-resistant Staphylococcus aureus B21838 after 18 to 20 hrs by microbroth dilution technique; format: functional; in short: as §1
[6] = test system: Staphylococcus aureus; assay: Antimicrobial activity against methicillin-resistant Staphylococcus aureus E9902 after 18 to 20 hrs by microbroth dilution technique; format: functional; in short: as §1
[7] = test system: Staphylococcus aureus; assay: Antimicrobial activity against Staphylococcus aureus assessed as extracellular H2O2 generation at 2 ug/ml measured after 60 mins by Amplex Red-based fluorescence assay; format: functional, organism-based
In short: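 S. aureus cells were exposed to compound for 60 min, and H2O2 released into the medium was quantified by Amplex Red fluorescence as a surrogate marker for intracellular ROS. Untreated bacteria served as the control.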

[8] = test system: Staphylococcus aureus; assay: Antimicrobial activity against methicillin-resistant Staphylococcus aureus B19506 after 18 to 20 hrs by microbroth dilution technique; format: functional; in short: as §1
[9] = test system: Staphylococcus aureus; assay: Antimicrobial activity against Staphylococcus aureus assessed as intracellular superoxide generation measured as formation of 2-OH-E+ measured after 1 hr by dihydroethidium assay; format: functional, organism-based
In short: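 Intact S. aureus cells were incubated with DHE across a range of compound concentrations. Products were 2-hydroxyethidium (2-OH-E+), which is superoxide-specific, and ethidium (E+), which comes from nonspecific oxidation. Untreated bacteria served as the control.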

[10] = test system: Staphylococcus aureus; assay: Antimicrobial activity against methicillin-resistant Staphylococcus aureus 7419 after 18 to 20 hrs by microbroth dilution technique; format: functional; in short: as §1
[11] = test system: Staphylococcus aureus; assay: Induction of DNA damage in methicillin-sensitive Staphylococcus aureus ATCC 29213 assessed as upregulation of RecA expression at 6.7 times MIC measured after 120 mins by PCR analysis; format: functional, organism-based
[12] = Cytotoxicity against human A549 cells after 72 hrs by MTT assay; format: cell-based
[13] = test system: Staphylococcus aureus; assay: Antimicrobial activity against methicillin-resistant Staphylococcus aureus 33591 after 18 to 20 hrs by microbroth dilution technique; format: functional; in short: as §1
[14] = H2O2 generation in buffer at pH 7.4 at 2 ug/ml measured after 5 mins by Amplex Red-based fluorescence assay in presence of DT-diaphorase
[15] = test system: Staphylococcus aureus; assay: Antimicrobial activity against methicillin-sensitive Staphylococcus aureus ATCC 29213 assessed as intracellular oxidative species generation at 0.5 ug/ml measured after 1 hr by dichlorofluorescein-diacetate fluorescence assay; format: functional, organism-based
[16] = Superoxide generation in buffer at pH 7.4 assessed as formation of 2-OH-E+ at 200 to 500 ug/ml measured after 10 mins by dihydroethidium assay in presence of DT-diaphorase
In short: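 Compound was incubated with NQO1 (DT-diaphorase). The DHE-derived products 2-OH-E+ (superoxide-specific) and E+ (nonspecific oxidation) were separated and quantified by HPLC. The control was compound in pH 7.4 buffer without enzyme.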

[17] = test system: Staphylococcus aureus; assay: Antimicrobial activity against methicillin-resistant Staphylococcus aureus E151 after 18 to 20 hrs by microbroth dilution technique; format: functional; in short: as §1
[18] = test system: Staphylococcus aureus; assay: Antimicrobial activity against methicillin-resistant Staphylococcus aureus 7386 after 18 to 20 hrs by microbroth dilution technique; format: functional; in short: as §1
[19] = Selectivity index, ratio of GI50 for human A549 cells to MIC for methicillin-resistant Staphylococcus aureus 33591
[20] = test system: Staphylococcus aureus; assay: Antimicrobial activity against methicillin-resistant Staphylococcus aureus B853 after 18 to 20 hrs by microbroth dilution technique; format: functional; in short: as §1
[21] = Superoxide generation in buffer at pH 7.4 at 25 uM measured at 1 min interval for 4 mins by luminol-based chemiluminescence assay in presence of DT-diaphorase
In short: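 Superoxide from compound plus NQO1 (DT-diaphorase) was followed as a time course by luminol chemiluminescence. The control was compound alone in pH 7.4 buffer.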

[22] = test system: Staphylococcus aureus; assay: Antimicrobial activity against methicillin-resistant Staphylococcus aureus E288 after 18 to 20 hrs by microbroth dilution technique; format: functional; in short: as §1
[23] = test system: Staphylococcus aureus; assay: Antimicrobial activity against methicillin-resistant Staphylococcus aureus K-1 after 18 to 20 hrs by microbroth dilution technique; format: functional; in short: as §1

MIC [1]: > 32 µg/mL
SMILES: CCn1c2c(c3ccccc3c1=O)C(=O)c1ccccc1C2=O

SMILES: CN[C@H](CC(C)C)C(=O)N[C@H]1C(=O)N[C@@H](CC(N)=O)C(=O)N[C@H]2C(=O)N[C@H]3C(=O)N[C@H](C(=O)N[C@H](C(=O)O)c4cc(O)cc(O)c4-c4cc3ccc4O)[C@H](O)c3ccc(c(Cl)c3)Oc3cc2cc(c3O[C@@H]2O[C@H](CO)[C@@H](O)[C@H](O)[C@H]2O[C@H]2C[C@](C)(N)[C@H](O)[C@H](C)O2)Oc2ccc(cc2Cl)[C@H]1O [VANCOMYCIN]
MIC [2]: 0.12 µg/mL (≈ 0.0828 µM)

SMILES: C[C@@H]1O[C@@H]1P(=O)(O)O [FOSFOMYCIN]
MIC [1]: 8 µg/mL (≈ 57.9 µM)

MIC [1]: > 32 µg/mL
SMILES: CCCn1c2c(c3ccccc3c1=O)C(=O)c1ccccc1C2=O

MIC [1]: > 32 µg/mL
SMILES: COC(=O)Cn1c2c(c3ccccc3c1=O)C(=O)c1ccccc1C2=O

SMILES: C#CCn1c2c(c3ccccc3c1=O)C(=O)c1ccccc1C2=O
MIC [3]: 0.5 µg/mL and 1.6 µM
growth inhibition (GI) [4]: inactive
MIC [5]: 0.5 µg/mL and 1.6 µM
MIC [6]: 0.5 µg/mL and 1.6 µM
Activity [7]: Active
MIC [8]: 0.06 µg/mL and 0.19 µM
MIC [2]: 0.12 µg/mL and 0.38 µM
Activity [9]: Dose-dependent effect
MIC [1]: 0.5 µg/mL (≈ 1.6 µM)
MIC [10]: 0.12 µg/mL and 0.38 µM
Activity [11]: Active
GI50 at 72 h [12]: 8.6 µM
MIC [13]: 0.5 µg/mL and 1.6 µM
Activity [14]: Active
Activity [15]: Active
Activity [16]: Active
MIC [17]: 0.5 µg/mL and 1.6 µM
MIC [18]: 1 µg/mL and 3.19 µM
Selectivity Index [19]: >5
MIC [20]: 1 µg/mL and 3.19 µM
Activity [21]: Active
MIC [22]: 0.5 µg/mL and 1.6 µM
MIC [23]: 0.25 µg/mL and 0.8 µM

MIC [1]: > 32 µg/mL
SMILES: O=C1c2ccccc2C(=O)c2c1c1ccccc1c(=O)n2C1CCCCC1

MIC [1]: 1 µg/mL (≈ 3.46 µM)
SMILES: Cn1c2c(c3ccccc3c1=O)C(=O)c1ccccc1C2=O

MIC [1]: > 32 µg/mL
SMILES: O=C1c2ccccc2C(=O)c2c1c1ccccc1c(=O)n2Cc1ccccc1

SMILES: NC[C@H]1O[C@H](O[C@H]2[C@H](O)[C@@H](O[C@H]3O[C@H](CO)[C@@H](O)[C@H](N)[C@H]3O)[C@H](N)C[C@@H]2N)[C@H](N)C[C@@H]1O [TOBRAMYCIN]
MIC [1]: 1 µg/mL (≈ 2.14 µM)

MIC [1]: > 32 µg/mL
SMILES: O=C1c2ccccc2C(=O)c2c1c1ccccc1c(=O)n2Cc1ccc(C(F)(F)F)cc1

MIC [1]: > 32 µg/mL
SMILES: C=CCn1c2c(c3ccccc3c1=O)C(=O)c1ccccc1C2=O

MIC [1]: 8 µg/mL (≈ 17.6 µM)
SMILES: COc1cc(Cn2c3c(c4ccccc4c2=O)C(=O)c2ccccc2C3=O)cc(OC)c1OC

MIC [1]: > 32 µg/mL
SMILES: O=C1c2ccccc2C(=O)c2c1c1ccccc1c(=O)n2Cc1ccc(Cl)cc1

MIC [1]: 32 µg/mL (≈ 80.9 µM)
SMILES: COc1ccc(Cn2c3c(c4ccccc4c2=O)C(=O)c2ccccc2C3=O)cc1

MIC [1]: > 32 µg/mL
SMILES: O=C1c2ccccc2C(=O)c2c1c1ccccc1c(=O)n2Cc1ccccc1C(F)(F)F

MIC [1]: 8 µg/mL (≈ 19.5 µM)
SMILES: O=C1c2ccccc2C(=O)c2c1c1ccccc1c(=O)n2Cc1ccc([N+](=O)[O-])cc1
